Screens (PubChem BioAssay)
Most compounds without a hit are left out; they make up all but 3.5% or so of the library.
RGS4 inh = RGS4 inhibitors, primary screen, cell-based, HEK293 M3R inducible RGS4, calcium flux | Regulator of G-protein signaling 4 (Homo sapiens), P49798 | Fluo-4 calcium flux; hits give high values; triggered by carbachol at its EC20 | B-score at 10 µM | 0.45% of 310,000 active;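 active = B-score, a plate-corrected calcium signal, over three deviations above library mean, with baseline fluorescence within five deviations of library mean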;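 note: RGS4 expression induced by doxycycline in cells with stable M3 receptor; B-score is computed from the integrated fluorescence ratio over baseline after carbachol; higher B-score means a larger calcium signal and so more RGS4 inhibition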
Target sequence (P49798 whole entry, looked up): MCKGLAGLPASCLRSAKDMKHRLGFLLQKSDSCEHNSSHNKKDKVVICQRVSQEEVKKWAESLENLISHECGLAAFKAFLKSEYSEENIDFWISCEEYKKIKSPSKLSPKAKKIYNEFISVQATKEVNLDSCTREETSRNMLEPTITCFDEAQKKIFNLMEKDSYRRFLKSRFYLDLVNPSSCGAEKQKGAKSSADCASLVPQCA
MrgX1 ag = agonists of human MrgX1 receptor, primary screen, HEK293 cells, Fluo-4 calcium flux | Fluo-4 calcium fluorescence, agonist mode; hits give high values | B-score at 10 µM | 0.44% of 310,000 active | AID 588627, 2011;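 active = calcium response B-score plate-corrected fluorescence ratio at least 3 library SD, with starting fluorescence B-score inside 5 SD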
Target sequence (Q96LB2 whole entry, looked up): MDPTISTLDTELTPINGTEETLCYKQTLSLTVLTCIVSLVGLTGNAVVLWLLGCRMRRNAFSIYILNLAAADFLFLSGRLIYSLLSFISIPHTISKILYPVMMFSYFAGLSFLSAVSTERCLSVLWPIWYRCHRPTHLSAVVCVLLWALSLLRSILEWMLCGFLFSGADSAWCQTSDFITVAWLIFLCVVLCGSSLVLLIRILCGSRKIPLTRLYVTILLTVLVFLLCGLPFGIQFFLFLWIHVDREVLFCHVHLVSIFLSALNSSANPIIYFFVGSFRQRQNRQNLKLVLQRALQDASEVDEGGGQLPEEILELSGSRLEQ
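Test system: Stable human MrgX1 HEK293 cell line | Schedule: Overnight plating before 1 h dye loading | Read-out basis: Baseline-normalised fluorescence change ratio, B-scored | Detection: Kinetic calcium dye fluorescence, Fluo-4 NW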
MrgX1 PAM = positive allosteric modulators of MrgX1, primary screen, HEK293 cells, Fluo-4 calcium flux; Mas-related G-protein coupled receptor member X1 (Homo sapiens), Q96LB2; FDSS; hits give high values; B-score at 10 µM; 0.63% of 310,000 active; AID 588675, 2011;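 active = plate-corrected calcium response at least 3 library SD above typical, normal starting fluorescence, not activating the receptor alone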;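 note: compound read alongside a low EC10 to EC30 dose of BAM8-22 agonist; peak minus trough fluorescence over baseline measured at the second addition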
MrgX1 antagonist = antagonists of human MrgX1 receptor, primary screen, HEK293 cells, Fluo-4 calcium flux; Mas-related G-protein coupled receptor member X1 (Homo sapiens), Q96LB2; B-score at 10 µM; BAM8-22 antagonism; hits give low values; AID 588676, 2011; 1.3% of 310,000 active;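 active = calcium-response B-score plate-corrected more than 3 library SD below zero, starting fluorescence within 5 deviations, no agonist response on first addition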;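 note: peak minus trough fluorescence over baseline after final BAM8-22 challenge near maximal dose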
RGS4 pot = RGS4 potentiators or activators, primary screen, cell-based, HEK293 M3R inducible RGS4, calcium flux; carbachol calcium flux Fluo4; hits give low values; B-score at 10 µM; 0.92% of 310,000 active; AID 463111, 2010;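 active = B-score of the integrated calcium signal more than 4 SD below the library mean, with starting fluorescence not abnormally high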;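 note: negative B-score means reduced calcium response which marks RGS4 activation or potentiation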
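Test system: HEK293 cells with stable M3R and inducible RGS4; also added: carbachol at ECmax as muscarinic agonist stimulus; schedule: dye loading 30 min 37 °C, buffer rest 30 min RT; technique: kinetic calcium fluorescence imaging with Fluo4-AM dye, 2 µM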
Large screens that a line does not name were inactive.

O=C(Oc1ccccc1)N1CCCC1	none
COc1ccc(NC(=O)/C=C/C(=O)O)c([N+](=O)[O-])c1	MrgX1 PAM 13
COc1ccc(/C=C2\SC(=S)N(NS(=O)(=O)c3ccccc3)C2=O)c(OC)c1	MrgX1 antagonist -8.7, RGS4 pot -7.5
O=C1NC(=S)S/C1=C\c1coc2ccccc2c1=O	MrgX1 PAM 7.61
N#C/C(=C\c1ccc(-c2ccccc2C(=O)O)o1)c1nc2ccccc2[nH]1	MrgX1 ag 27
Cc1cc(CNC(=O)Cn2nc(C)c([N+](=O)[O-])c2C)c2ccccc2n1	MrgX1 PAM 9.4
CCNS(=O)(=O)c1ccc(CCC(=O)N2CCc3ccccc3C2)cc1	none
COc1cc(/C=C(\C#N)C(=O)NCCc2ccccc2)cc(OC)c1O	MrgX1 PAM 7.3
O=C(CCc1nc2sc3c(c2c(=O)[nH]1)CCCC3)N1CCN(c2ccccc2)CC1	MrgX1 antagonist -7.2
C[C@H](NC(=O)c1nc[nH]c1C(=O)NCCCCCNC(=O)OC(C)(C)C)C(=O)OCc1ccccc1	MrgX1 PAM 7.8, RGS4 pot -7.8
CCOC(=O)c1cc2sccc2n1CC(=O)C(C)(C)C	none
CC1CCCC(C)N1CCCNC(=O)Cn1c(=O)c2cccn2c2cccnc21 (stereo unspecified)	none
COc1ccc(CN2C(=O)c3cccnc3C2=O)cc1S(=O)(=O)N(C)Cc1ccco1	none
O=C(CN1C(=O)C2CC=CCC2C1=O)NC1CCCc2ccccc21 (stereo unspecified)	none
CCN(CC)c1ccc(CNc2ccc3c(c2)ncn3CC)cc1	none
Nc1nc(N2CCCCC2)nc2ccccc12	RGS4 pot -7.15
CCC(=O)N/N=C/c1ccc(-c2ccc([N+](=O)[O-])cc2)o1	none
Oc1oc(-c2ccccc2)nc1C=Nc1cccc2ccccc12	RGS4 pot -7.15
O=C(/C=C/c1ccccc1)Nc1cccnc1	none
Cc1ccc(C(CNS(=O)(=O)c2ccc(Br)cc2)N2CCN(C)CC2)cc1 (stereo unspecified)	none
CC(NC(=O)COc1cccnc1[N+](=O)[O-])c1ccc(Cl)cc1 (stereo unspecified)	RGS4 pot -8.1
Cc1ccc(-c2nc3ccc([N+](=O)[O-])cc3[nH]2)cc1	none
N#C/C(=C\c1ccc(F)cc1)c1nc(-c2ccco2)cs1	none
O=C(NCc1ccco1)Nc1cccc([N+](=O)[O-])c1	none (no result: MrgX1 ag, MrgX1 PAM, MrgX1 antagonist)
CCCC1=NN2C(=N)/C(=C\c3cc(C)n(-c4cc(C)cc(C)c4)c3C)C(=O)N=C2S1	RGS4 pot -8.56
O=C(C1=C(O)C(=O)N(Cc2cccnc2)C1c1ccccn1)c1cccs1 (stereo unspecified)	none
C=CCNc1nc(NCC)nc(N2CCOCC2)n1	none
Cc1ccc(Cl)cc1N1CCN(C(=O)CSc2nnc3n2C(C)(C)Cc2ccccc2-3)CC1	MrgX1 antagonist -9.5, RGS4 pot -7
O=C(CN1CCCC1)N1c2ccccc2Sc2ccc(C(F)(F)F)cc21	RGS4 pot -8.1
CC1CC(C)CN(CCCNC(=O)c2ccc3c(c2)N(Cc2ccccc2)C(=O)c2ccccc2S3=O)C1 (stereo unspecified)	RGS4 pot -7.2
CC(C)C[C@H](NC(=O)c1nc[nH]c1C(=O)NCCCCCNC(=O)OC(C)(C)C)C(=O)OCc1ccccc1	none
Cc1ccc(C(=O)NCc2nnc(SCC(=O)NC(C)c3ccccc3)n2C)cc1 (stereo unspecified)	none
Cc1ccc(S(=O)(=O)N2[C@@H](c3ccccc3)C(C(=O)O)=CC[C@H]2c2cccc(Cl)c2)cc1	MrgX1 PAM 7.4 (no result: RGS4 inh, RGS4 pot)
O=C(NCC(c1ccco1)N1CCCC1)c1ccccc1Sc1ccc(C(F)(F)F)cc1[N+](=O)[O-] (stereo unspecified)	RGS4 pot -9
Cc1cc(N2CCN(c3ccccc3)CC2)n2cc(-c3ccccc3)nc2n1	none
CCOc1cc2[nH]c(=S)n(Cc3ccc(C(=O)NCCCOC)cc3)c(=O)c2cc1OCC	none
CC1=CC(=Nc2c(C)n(C)n(-c3ccccc3)c2=O)C=C(C)C1=O	none
CC1(C)Cc2c(sc3ncnc(NN)c23)CO1	none
CC1CC(CC(C)C(=O)NC(=S)Nc2ccc(S(N)(=O)=O)cc2)C(=O)O1 (stereo unspecified)	MrgX1 antagonist -6.5
C=C1CCN([C@H](C(=O)OCc2ccc(C)cc2)C(C)C)S(=O)(=O)c2ccccc21	none (no result: RGS4 inh, RGS4 pot)
N#Cc1ccc(COC(=O)c2cnc(Cl)c(Cl)c2)cc1	none
O=C(NCCCN1CCOCC1)C(=O)N/N=C/c1c2ccccc2cc2ccccc12	RGS4 pot -9.2
CCOC(=O)N1CCN(c2nc(-c3cccs3)nc3ccccc23)CC1	RGS4 pot -7.3
CCOC(=O)CSc1ccc(C(=O)NCCCN2CCOCC2)cc1[N+](=O)[O-]	RGS4 pot -8.24
C/C(=N\NC(=O)c1ccncc1)c1cc2ccccc2o1	none
CC(/C=N/NC(=O)c1ccc2nc(C)[nH]c2c1)=C\c1ccccc1	MrgX1 PAM 6.7
CCOc1ccc(OCC(=O)OCC(=O)N(CC(C)C)c2c(N)n(Cc3ccccc3)c(=O)[nH]c2=O)cc1	none
O=C(CCCCCCCCC(=O)N/N=C/c1ccco1)N/N=C/c1ccco1	MrgX1 antagonist -5.7
CSc1cccc(NC(=O)c2ccc(CN3CCc4ccccc4C3)cc2)c1	MrgX1 antagonist -8.2
Oc1ccc(N=Nc2cccc(Cl)c2)cc1C=Nc1ccc(N2CCOCC2)cc1	RGS4 inh 8.7 (no result: MrgX1 ag, MrgX1 PAM, MrgX1 antagonist)
COC(=O)C(CC(=O)c1ccc(Br)cc1)n1nc(C)cc1C (stereo unspecified)	none
Cc1ccc(/C=C/C(=O)Nc2cccnc2)o1	MrgX1 antagonist -7.12
CCN1CCN(S(=O)(=O)c2cccc3nsnc23)CC1	none
COc1ccc([C@H]2[C@H](C(=O)C(C)(C)C)N3N=Cc4ccccc4C3C23C(=O)OC(C)(C)OC3=O)cc1 (stereo partly specified)	MrgX1 antagonist -6.1
COc1ccc(C(=O)/C=C2/C(=O)Nc3ccccc32)cc1OC	RGS4 inh 12
